Measurements taken from PMC2645920 (Journal of the American Chemical Society, 2008).

Key:
[1] = Dynamic light scattering; assay type: physicochemical; conditions: 750 μM in 1X PBS
Summary of the method: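 Test compound dissolved in 1X PBS (pH 7.2), pre-filtered, and read at 22 °C with a 25 mW, 750 nm laser and a 90° detector. Detergent runs added 0.01% Triton-X 100. Each sample got ten repeat measurements, filtered on sum of squares and baseline error. Hr was derived by regularization from the autocorrelation decay. Intensity (kcps) is the mean of three or more measurements, compared with buffer.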

[2] = biological target: 5′-FAM-CCG-(CUG)10-CGG-3′ RNA (Seq. A); assay: Fluorescence titration; assay type: binding; conditions: FT
[3] = test system: (CUG)109 RNA – MBNL1 protein interaction; assay: Enzyme Fragment Complementation; assay type: biochemical; conditions: EFC assay, immobilized (CUG)109 RNA, PL-MBNL1
[4] = biological target: HIV-1 frameshift stimulatory sequence (FSS) RNA hairpin (Seq. F); assay: Fluorescence titration; assay type: binding; conditions: FT

Row | Hr (hydrodynamic radius) ([1]; pH 7.2) [nm] | Intensity ([1]; pH 7.2) [kcps] | Hr (hydrodynamic radius) ([1]; pH 7.2 + Triton-X 100 (0.01%)) [nm] | Intensity ([1]; pH 7.2 + Triton-X 100 (0.01%)) [kcps] | Molecule | Kd [2] [nM] | Inhibitory effect on (CUG)n – MBNL1 interaction [3] | Kd [4] [nM]
1 | 69.25 | 242±10 | 40.72 | 190±24 | Nc1c(/N=N/c2ccc(-c3ccc(/N=N/c4cc(S(=O)(=O)O)c5ccccc5c4N)cc3)cc2)cc(S(=O)(=O)O)c2ccccc12 [Congo Red] | – | – | –
2 | – | – | – | – | (Quin-Cys-Pro-Phe)2 [Compound 5-5] | > 40000 | do not show any inhibitory effect | 350 ± 110
